According to ChEMBL document CHEMBL3120144, “Design, synthesis and molecular modeling of aloe-emodin derivatives as potent xanthine oxidase inhibitors” (Eur J Med Chem, 2014):

How the values were obtained:
[1] = biological target: T1, Xanthine dehydrogenase/oxidase (Bos taurus, UniProt P80457); test: Inhibition of bovine xanthine oxidase using xanthine as substrate measured for 6 mins at 50 uM at 25 degC by spectrophotometry; conditions: cattle, 0.1 h
Outline: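 Xanthine substrate, 25 °C, in 50 mM K₂HPO₄ buffer at pH 7.8. Xanthine was added as an 84.8 μg/mL solution in the same buffer; this is the added solution's concentration, not the final one. Test compounds were dissolved in DMSO and added at various concentrations.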

[2] = biological target: T1, Xanthine dehydrogenase/oxidase; test: Mixed-type inhibition of bovine xanthine oxidase using xanthine as substrate at 1.4 to 5.6 uM by Lineweaver-Burk plot; conditions: cattle
[3] = biological target: T1, Xanthine dehydrogenase/oxidase; test: Inhibition of bovine xanthine oxidase using xanthine as substrate measured for 6 mins at 25 degC by spectrophotometry

T1 sequence (P80457 whole entry): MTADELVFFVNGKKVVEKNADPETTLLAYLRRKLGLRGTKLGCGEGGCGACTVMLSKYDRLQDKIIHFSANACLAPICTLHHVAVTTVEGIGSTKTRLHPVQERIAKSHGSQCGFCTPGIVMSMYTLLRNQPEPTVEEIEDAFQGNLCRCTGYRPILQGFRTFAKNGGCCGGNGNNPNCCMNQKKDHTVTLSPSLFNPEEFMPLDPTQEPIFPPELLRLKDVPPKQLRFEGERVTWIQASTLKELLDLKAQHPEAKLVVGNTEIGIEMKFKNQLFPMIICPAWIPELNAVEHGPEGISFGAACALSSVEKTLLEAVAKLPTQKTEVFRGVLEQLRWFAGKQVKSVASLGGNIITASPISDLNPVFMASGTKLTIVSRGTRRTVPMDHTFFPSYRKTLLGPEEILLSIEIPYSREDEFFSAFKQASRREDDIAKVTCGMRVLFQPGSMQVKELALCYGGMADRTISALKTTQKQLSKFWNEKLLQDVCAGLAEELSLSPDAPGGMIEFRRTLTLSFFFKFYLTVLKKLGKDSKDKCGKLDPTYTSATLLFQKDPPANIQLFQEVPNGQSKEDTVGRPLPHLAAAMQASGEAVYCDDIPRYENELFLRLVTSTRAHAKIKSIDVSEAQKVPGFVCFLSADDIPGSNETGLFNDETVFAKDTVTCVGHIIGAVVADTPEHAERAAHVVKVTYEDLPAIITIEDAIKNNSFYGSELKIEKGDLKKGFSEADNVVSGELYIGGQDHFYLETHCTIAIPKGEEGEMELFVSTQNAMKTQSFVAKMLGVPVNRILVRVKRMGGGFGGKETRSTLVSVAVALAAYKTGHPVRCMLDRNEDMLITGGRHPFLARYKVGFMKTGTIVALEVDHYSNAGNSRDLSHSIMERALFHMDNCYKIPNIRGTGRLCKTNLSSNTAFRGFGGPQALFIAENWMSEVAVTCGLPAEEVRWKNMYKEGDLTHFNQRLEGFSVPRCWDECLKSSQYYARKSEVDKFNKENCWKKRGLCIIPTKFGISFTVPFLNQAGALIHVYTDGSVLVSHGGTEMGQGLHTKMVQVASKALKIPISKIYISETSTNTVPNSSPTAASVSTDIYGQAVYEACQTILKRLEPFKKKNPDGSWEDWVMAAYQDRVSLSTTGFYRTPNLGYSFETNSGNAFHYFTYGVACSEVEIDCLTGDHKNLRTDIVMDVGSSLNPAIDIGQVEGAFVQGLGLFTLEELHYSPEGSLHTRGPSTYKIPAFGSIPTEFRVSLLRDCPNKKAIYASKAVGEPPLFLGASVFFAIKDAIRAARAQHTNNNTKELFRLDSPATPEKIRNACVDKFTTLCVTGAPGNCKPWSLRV

COc1cccc2c1C(=O)c1c(OC)cc(C[N+](C)(C)C)cc1C2=O
inhibition at 50 µM [1]: < 10%

COc1cccc2c1C(=O)c1c(OC)cc(C[N+](C)(C)c3ccccc3)cc1C2=O
inhibition at 50 µM [1]: < 10%

COc1cccc2c1C(=O)c1c(OC)cc(CO)cc1C2=O
inhibition at 50 µM [1]: 9.77%

O=Cc1cc(O)c2c(c1)C(=O)c1cccc(O)c1C2=O
inhibition at 50 µM [1]: 93.3%
inhibition (INH) [2]: Active
IC50 [3]: 2.79 µM
inhibition (INH) ([3]; cattle, 0.1 h): Dose-dependent effect

COc1cccc2c1C(=O)c1c(OC)cc(C=O)cc1C2=O
inhibition at 50 µM [1]: 36.5%

COc1cccc2c1C(=O)c1c(OC)cc(/C=N/O)cc1C2=O
inhibition at 50 µM [1]: < 10%

COc1cccc2c1C(=O)c1c(OC)cc(/C=N/N)cc1C2=O
inhibition at 50 µM [1]: < 10%

COc1cccc2c1C(=O)c1c(OC)cc(/C=N/c3ccccc3)cc1C2=O
inhibition at 50 µM [1]: 17.5%

CC(=O)OC[C@H]1OC(OC(C)=O)[C@H](/N=C/c2cc(O)c3c(c2)C(=O)c2cccc(O)c2C3=O)[C@H](OC(C)=O)[C@@H]1OC(C)=O (stereo not given in full)
inhibition at 50 µM [1]: 93.4%
IC50 [3]: 8.43 µM

O=C1c2cccc(O)c2C(=O)c2c(O)cc(CCl)cc21
inhibition at 50 µM [1]: 18.4%

COc1cccc2c1C(=O)c1c(OC)cc(CCl)cc1C2=O
inhibition at 50 µM [1]: 14.3%

O=C1c2cccc(O)c2C(=O)c2c(O)cc(C[n+]3ccccc3)cc21
inhibition at 50 µM [1]: < 10%

C[N+](C)(C)Cc1cc(O)c2c(c1)C(=O)c1cccc(O)c1C2=O
inhibition at 50 µM [1]: 68.8%
IC50 [3]: 18.7 µM

C[N+](C)(Cc1cc(O)c2c(c1)C(=O)c1cccc(O)c1C2=O)c1ccccc1
inhibition at 50 µM [1]: < 10%

COc1cccc2c1C(=O)c1c(OC)cc(C[n+]3ccccc3)cc1C2=O
inhibition at 50 µM [1]: < 10%

O=C1c2cccc(O)c2C(=O)c2c(O)cc(/C=N/c3ccccc3)cc21
inhibition at 50 µM [1]: 94.5%
IC50 [3]: 3.87 µM

CC(=O)OC[C@H]1OC(OC(C)=O)[C@H](NC(=O)c2cc(O)c3c(c2)C(=O)c2cccc(O)c2C3=O)[C@H](OC(C)=O)[C@@H]1OC(C)=O (stereo not given in full)
inhibition at 50 µM [1]: 7.2%

O=C1c2cccc(O)c2C(=O)c2c(O)cc(CO)cc21 [ALOE-EMODIN]
inhibition at 50 µM [1]: 22.5%

O=C(O)c1cc(O)c2c(c1)C(=O)c1cccc(O)c1C2=O [RHEIN]
inhibition at 50 µM [1]: 3.63%
